Screening results deposited in PubChem by several laboratories.
This is a sample that favours compounds with a hit; in the whole collection about 2.3% have one here.
RORA act: activators of orphan receptor RORA, primary screen, cell-based, luminescence. activation, % at 10 µM. AID 560, 2006. CHO-K1 Gal4-RORA LBD luciferase reporter; percent increase over mock-subtracted basal signal. Nuclear receptor ROR-alpha (Homo sapiens), P35398. 1.5% of 65,000 active;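 active = activation above the mean of all tested compounds plus 3 SD, cut at about 49% in these data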;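 also: 0% = DMSO-treated RORA cells and 100% = added signal equal to DMSO minus mock-transfected cells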
SF-1 act: activators of human SF-1, primary screen, cell-based, CHO-K1, Gal4-SF-1 LBD, luciferase luminescence. activation, % at 10 µM. Steroidogenic factor 1 (Homo sapiens), Q13285. CHO-K1 Gal4-SF-1 LBD luciferase reporter; % increase over DMSO SF-1-specific signal. 1.9% of 65,000 active;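 active = activation above the mean activation of all tested compounds plus 3 SD, cut at about 50% in these data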
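Test system: CHO-K1 cells with Gal4–hSF-1 LBD chimera plus Gal4-driven luciferase; Input: 4,000 cells/well; Compound: 10 µM only; Times: 20 h compound treatment, 37 °C; Measured by: steady-glow luciferase luminescence, read after 15 min reagent incubation; Measure: percent activation versus DMSO; Control set: DMSO and mock-transfected background; Replicates: one test per compound.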
MT1-MMP txn act: MT1-MMP promoter reporter activation – cell-based, luciferase luminescence, primary screen. HT1080 MT1-MMP promoter luciferase reporter, overnight; active compounds read high. activation factor at 10 µM. 0.16% of 86,000 active. AID 750, 2007;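 active = activation factor of at least 2 for MT1-MMP transcription at 10 µM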
WNV NS2B-NS3 inh: inhibitors of WNV NS2B-NS3 protease, primary screen, biochemical, fluorogenic substrate; Genome polyprotein (West Nile virus), P06935; AID 577, 2007; fluorogenic substrate Ex360/Em465; active compounds read low; z-score (no concentration beside the values); 0.18% of 65,000 active; in the data active = z-score below about -3
Target sequence (P06935 1371-1501 limits assumed): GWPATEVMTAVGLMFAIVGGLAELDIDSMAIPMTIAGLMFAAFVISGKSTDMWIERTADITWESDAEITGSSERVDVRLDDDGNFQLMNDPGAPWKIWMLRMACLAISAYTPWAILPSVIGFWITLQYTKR
Target sequence (P06935 1502-1679 limits assumed): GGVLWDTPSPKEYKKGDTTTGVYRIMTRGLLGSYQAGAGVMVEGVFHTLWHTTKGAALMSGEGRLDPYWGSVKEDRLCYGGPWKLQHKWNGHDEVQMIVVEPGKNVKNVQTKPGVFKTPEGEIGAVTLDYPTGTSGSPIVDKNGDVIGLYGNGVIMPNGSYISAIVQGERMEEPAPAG
MMP-13 inhibitor: human MMP13 inhibitors, primary screen, biochemical, FRET peptide cleavage; 0.07% of 65,000 active; inhibition, % at 4 µM; MMP-13 fTHP FRET cleavage, Mca fluorescence; AID 570, 2006;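 active = inhibition above the mean of compound-free control plate wells plus 3 SD, cut at about 14% in these data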;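 also: 0% = DMSO wells and 100% = wells with reference MMP-13 inhibitor after basal subtraction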
* marks the source's active call; other numbers are inactive results; x = no result shown.

SMILES	RORA act	SF-1 act	MT1-MMP txn act	WNV NS2B-NS3 inh	MMP-13 inhibitor
c1ccc(Cc2nc(-c3ccccn3)no2)cc1	61*	23	1.2	1.6	3
O=C(NCC1CCCO1)c1ccc(/C=N/O)nc1 (stereo unspecified)	14	-4	1.1	-2.8	-8
COc1cccc(CN(CC(=O)NC2CCCC2)C(=O)Cn2nnc(-c3cccs3)n2)c1	x	x	1.1	x	x
Cc1c(NC(=O)c2cc3nc(-c4ccc(Cl)cc4)cc(C(F)(F)F)n3n2)c(=O)n(-c2ccccc2)n1C	x	x	1.1	x	x
COc1ccc(S(=O)(=O)Cc2ccc(C(=O)N3CCN(c4cccc(C)c4)C(C)C3)o2)cc1 (stereo unspecified)	55*	28	0.5	0.55	-3
CC(=O)C1C(c2ccccc2OC(F)F)NC(=O)NC1(O)C(F)(F)F (stereo unspecified)	-38	-3	1.2	0.71	5
c1csc(-c2cnc3ccccc3n2)c1	95*	50*	1.1	1.7	-151
Cc1nnc(Sc2nc3c(c(=O)[nH]c(=O)n3C)n2Cc2ccccc2Cl)s1	-3	-12	1	-0.96	-1
O=C(COc1ccc(S(=O)(=O)N2CCCCC2)cc1)NCc1cccnc1	x	x	1	x	x
CCOC(=O)c1oc2cc(O)c(CC)cc2c(=O)c1-c1ccc2c(c1)OCCO2	11	-9	1	1.5	-1
O=c1c2cnn(-c3ccccc3Cl)c2ncn1Cc1cccnc1	-15	-7	1.1	-0.13	-1
c1ccc(OCCOc2ncnc3ccccc23)cc1	38	50*	1.5	1.2	-7
CC(=O)Nc1nc(COc2ccccc2)cs1	51*	38	1.3	0.18	0
Cc1sc2ncnc(NCC(c3ccco3)N3CCCC3)c2c1C (stereo unspecified)	x	x	1.1	x	x
CSc1ccc(-c2nnn(Cc3ccccn3)n2)cc1	56*	57*	2*	-0.65	-1
COc1ccc(C(CC(=O)NC(C)(C)C)n2cccc2)cc1 (stereo unspecified)	-12	14	1	-0.92	5
CCOC(=O)c1[nH]c(C)c(C(=O)Nc2cccc(Cl)c2C)c1C	64*	30	1.1	-0.48	-2
CC(=O)c1cnc2cc(-c3ccccc3)nn2c1C	28	50*	1.1	-0.29	2
CCOc1ccc(C(=O)Nc2ccc3c(c2)OCCO3)cc1OC	34	56*	1.5	1.1	1
COCCN=C1OC(=O)N2C(=O)C3=C4[C@@H](C[C@H]5C(=O)N(CC(=O)OC)C(=O)[C@H]5[C@H]4[C@@]12Cc1ccccc1)[C@H]1C(=O)N(CC(=O)OC)C(=O)[C@H]1[C@H]3C	x	x	1.2	x	x
CC(=O)Nc1ccc2oc(-c3cc(F)c(F)cc3Cl)nc2c1	52*	53*	x	-0.59	-36
COc1ccc(-c2csc(N3CCOCC3)n2)cc1OC	61*	10	1.6	-0.43	-1
COCCn1c(C)cc(C(=O)COC(=O)c2ccc(NC(=O)CC#N)cc2)c1C	x	x	1.2	x	x
O=C(COC(=O)CC12CC3CC(CC(Br)(C3)C1)C2)NC(=O)NCc1ccco1	x	x	1	x	x
Cn1cccc1CNC(=O)Nc1ccc(Cl)cc1	16	54*	1.6	0.16	3
SMILES	RORA act	SF-1 act	MT1-MMP txn act	WNV NS2B-NS3 inh	MMP-13 inhibitor
O=C1NC2CCCCC2NC1CC(=O)N1CCN(c2ccccc2)CC1 (stereo unspecified)	-3	1	1	0.05	5
Cn1cc(Br)c(C(=O)NC2CCCCC2)n1	14	-6	1.1	0.34	-1
Clc1ccc(OCc2nnc(-c3ccccc3Br)o2)c(Cl)c1	90*	30	1.6	-0.06	7
COc1ccc(-n2ncc3c(NCCCN4CCOCC4)ncnc32)cc1	26	53*	1.2	-0.4	-12
O=C(Nc1nnc(C2CCCCC2)s1)c1cccs1	41	54*	1.2	-0.26	-4
O=C(CCN1C(=O)c2ccccc2C1=O)Nc1ccc(F)cc1	9	-4	0.9	0.49	6
Cc1ccc(NC(=O)Nc2ccc(F)cc2)nc1	25	83*	1.8	0.0062	4
Cc1c(Cl)cccc1N1C(=O)c2ccccc2C1=O	-2	11	1.1	0.64	5
CC(=O)c1ccc(OCC(O)CN2CCN(c3ccccn3)CC2)cc1 (stereo unspecified)	11	13	1	-0.7	-3
CCC(C)(C)n1nnnc1C(C(C)C)N1CCSCC1 (stereo unspecified)	0	1	1	0.6	10
C=CCn1c(C)cc(C(=O)CSc2nc3ccccc3c(=O)[nH]2)c1C	-37	112*	1.8	0.83	-9
O=C(CN1CCC(n2nnc3cc(F)ccc32)CC1)Nc1ccccc1N1CCOCC1	-10	42	1.2	1.7	-1
CC(C)c1nc(N2CCN(C(=O)c3ccccc3)CC2)c(C#N)c2c1COC(C)(C)C2	18	53*	0.9	-0.82	-57
COc1ccc2nc(NC(=O)CSc3nc4cccnc4n3C)sc2c1	-2	-15	1	-6.4*	-1
Cc1cc(C)n(-c2nncn2NC(=O)c2ccc(Cl)cc2O)n1	8	1	1.1	-0.29	0
Cc1cc(C)cc(OCc2nc3ncc(Br)cc3[nH]2)c1	x	x	1.1	x	x
COc1ccc(C(=O)CSc2nc(C)cc(=O)[nH]2)cc1	-12	-14	1	0.08	-10
O=C(Nc1nnc(Cc2ccccc2)s1)c1cccs1	23	81*	1.3	-0.32	-3
C=CCn1c(SCC(=O)c2ccc(OC)cc2)nnc1C(C)NC(=O)c1cccs1 (stereo unspecified)	-10	3	1.2	0.73	5
Cc1ccccc1OCc1nc(-c2ccc(NC(=O)c3ccco3)cc2)no1	58*	28	1.2	0.39	-1
COc1cccc(C(=O)NC2(C(F)(F)F)N=C3SCCN3C2=O)c1 (stereo unspecified)	2	-4	1	-4.8*	-1
COC(=O)N1[C@H](C)C=C[C@]1(Cc1ccccc1)C(=O)NCc1ccc(N(C)C)cc1	x	x	1	x	x
CCOC(=O)c1cnn2c(C)cc(-c3ccc(F)cc3)nc12	68*	28	1.5	0.58	-61
Cc1noc2nc(-c3cccs3)cc(-c3nnc4n3CCCCC4)c12	6	2	1	6.6	-209
Cc1nn(-c2ccccc2)c2sc(C(=O)OCc3nnc(-c4ccccc4)o3)cc12	-5	10	1.3	-1.5	0
CC(=O)c1cccc(NC(=O)NCc2ccccn2)c1	22	56*	1.4	-0.23	1
S=C(Nc1ccccc1)Nc1ccccc1C#Cc1ccccc1	x	x	1.1	x	x
CN1CCN(Cc2nc3c(c(=O)n(C)c(=O)n3C)n2Cc2ccccc2Cl)CC1	-24	-10	x	-0.44	1
CCOc1ccc(NC(=O)c2cc3n(n2)C(C(F)(F)F)CC(c2ccco2)N3)cc1 (stereo unspecified)	60*	18	1	0.61	0
CCN(CC)C(=O)CSc1ncnc2sc(-c3ccccc3)cc12	x	x	1.7	x	x
